In PubChem BioAssay AID492976 (The Scripps Research Institute Molecular Screening Center, 2010):
Activity calls are given as the source filed them.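 The calls were made as follows: active = inhibition of 35% or more of the parasite aminopeptidase activity in malaria cell lysate; inactive = inhibition below 35%.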

What follows are molecules tested against Aminopeptidase N (Plasmodium falciparum (isolate 3D7)) (UniProt O96935) (assay: PfM1AAP inhibitors in parasite lysate, late-stage follow-up, cell lysate, fluorescence, malaria cell lysate, powder samples (AID 492976)). Settings: P. falciparum lysate, H-Arg-NHMec fluorogenic substrate; at 5 µM; active compounds read high.
Chain of Aminopeptidase N (Plasmodium falciparum (isolate 3D7)) (O96935 whole entry, looked up): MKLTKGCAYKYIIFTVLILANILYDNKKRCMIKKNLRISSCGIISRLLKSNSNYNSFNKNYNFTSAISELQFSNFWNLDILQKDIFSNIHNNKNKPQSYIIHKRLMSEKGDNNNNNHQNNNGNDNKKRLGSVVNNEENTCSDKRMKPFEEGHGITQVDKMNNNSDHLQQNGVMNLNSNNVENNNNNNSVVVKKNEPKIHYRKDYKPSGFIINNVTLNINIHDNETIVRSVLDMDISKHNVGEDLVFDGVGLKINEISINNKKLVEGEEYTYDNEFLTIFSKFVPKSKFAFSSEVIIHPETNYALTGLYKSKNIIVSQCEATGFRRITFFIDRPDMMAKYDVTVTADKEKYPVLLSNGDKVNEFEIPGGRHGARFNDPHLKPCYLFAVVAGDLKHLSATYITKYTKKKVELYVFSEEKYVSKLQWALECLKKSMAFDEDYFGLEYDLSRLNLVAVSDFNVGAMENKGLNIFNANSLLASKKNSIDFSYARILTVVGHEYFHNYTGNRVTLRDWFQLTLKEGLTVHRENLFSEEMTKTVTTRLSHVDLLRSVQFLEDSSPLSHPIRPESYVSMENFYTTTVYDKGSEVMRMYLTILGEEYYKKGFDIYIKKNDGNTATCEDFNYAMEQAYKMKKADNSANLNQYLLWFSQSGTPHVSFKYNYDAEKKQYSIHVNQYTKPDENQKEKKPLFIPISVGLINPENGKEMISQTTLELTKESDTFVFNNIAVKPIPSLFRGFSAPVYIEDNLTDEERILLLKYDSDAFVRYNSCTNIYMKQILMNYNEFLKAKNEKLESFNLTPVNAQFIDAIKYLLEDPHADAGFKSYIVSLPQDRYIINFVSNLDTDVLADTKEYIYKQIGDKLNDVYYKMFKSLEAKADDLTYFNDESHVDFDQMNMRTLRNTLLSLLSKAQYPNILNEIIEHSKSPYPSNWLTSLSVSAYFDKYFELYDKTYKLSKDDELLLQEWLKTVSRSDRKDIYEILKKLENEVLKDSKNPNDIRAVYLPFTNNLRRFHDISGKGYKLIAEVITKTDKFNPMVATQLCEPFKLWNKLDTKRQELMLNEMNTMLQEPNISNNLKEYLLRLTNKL
In short: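 test system = Plasmodium falciparum parasite cell lysate as enzyme source | medium = 25 mM Tris-HCl buffer, pH 7.5 | times = 10 min preincubation, 30 min reading | technique = kinetic NHMec fluorescence, ex 370 nm, em 460 nm, 60-s intervals | measure = percent inhibition relative to uninhibited and lysate-free wells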
In the case of `O=C1N=c2ccccc2=C1c1sc(=S)n(NC(=O)c2cccc(O)c2)c1O`, the inhibition is reported as 17% (inactive). With `COc1ccccc1-c1nc2ccccc2c(=O)n1NC(=O)c1cccs1` the inhibition was 0% (inactive). `O=C(O)CCC(=O)N1N=C(c2c(-c3ccccc3)c3cc(Cl)ccc3[nH]c2=O)CC1c1ccco1` (stereo not drawn) was tested, and the inhibition was 2% (inactive). With `COc1ccc(OC)c(/C=C2\SC(=S)N(C(C(=O)O)c3ccccc3)C2=O)c1` (stereo not drawn) the inhibition was 0% (inactive). For `O=C(NCc1ccco1)C1CCCN(S(=O)(=O)c2cccc3nonc23)C1` (stereo not drawn), the inhibition was 0% (inactive). With `O=C(NCCC1=CCCCC1)C1CCN(S(=O)(=O)c2ccc(Br)s2)CC1` the inhibition was 13% (inactive). `O=C1N=c2ccccc2=C1c1sc(=S)n(NC(=O)c2ccccc2)c1O` was tested, and the inhibition was 0% (inactive). For `O=C(NCc1cccc(F)c1)C1CCN(S(=O)(=O)Cc2ccccc2)CC1`, the inhibition was 35%. In the case of `CC(=O)N1N=C(c2c(O)n(C)c(=O)n(C)c2=O)CC1c1ccccc1` (stereo not drawn), the inhibition is reported as 0% (inactive). For `O=C(O)CCC(=O)N1N=C(c2c(-c3ccccc3)c3cc(Cl)ccc3[nH]c2=O)CC1c1cccs1` (stereo not drawn), the inhibition was 3% (inactive). `O=C1/C(=C/c2cccs2)SC(=S)N1NS(=O)(=O)c1ccccc1` was tested, and the inhibition was 0% (inactive). For `COc1ccc(C2CC(c3c(-c4ccccc4)c4cc(Cl)ccc4[nH]c3=O)=NN2C(=O)CCC(=O)O)cc1` (stereo not drawn), the inhibition was 0% (inactive). In the case of `O=C(Nn1c(C2CCC2)nc2ccccc2c1=O)c1cccs1`, the inhibition is reported as 0% (inactive).
